The subject of series [1] is Human immunodeficiency virus 2. The series is described as follows: Antiviral activity against HIV2 ROD infected in human CEM cells assessed as virus-induced giant cell formation after 4 days by microscopic analysis. The format is functional, organism-based. The settings on record: Human immunodeficiency virus 2, ISOLATE ROD, CCRF-CEM, 96 h. The procedure, abridged:
(§1)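 CEM cells (∼3 × 10^5 cells/cm3) infected with 100 CCID50/mL of HIV-1(IIIB) or HIV-2(ROD), seeded into wells with compound dilutions. Giant cell formation examined microscopically after 4 days at 37 °C.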

Series [2] has as its system L1210. In words: Cytostatic activity against mouse L1210 cells assessed as growth inhibition after 2 days by particle counting analysis. The format is functional, cell-based. The following applies: L1210, 48 h. The procedure, abridged: (§2)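 Tumor cells seeded and exposed to a range of compound concentrations. Cell number counted with a particle counter after 2 days (L1210, L1210/TK) or 3 days (CEM, CEM/TK, HeLa, HeLa TK, Caco-2, Colo-320).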

In series [3] the test system is CCRF-CEM. In words: Cytotoxicity against human CEM cells. Format: cell-based.
In series [4] the test system is CCRF-CEM. The series is described as follows: Cytostatic activity against human CEM cells assessed as growth inhibition after 3 days by particle counting analysis. The following applies: 72 h. Format: functional, cell-based. The procedure, abridged: as §2
Series [5] relates to HeLa. The series is described as follows: Cytostatic activity against human HeLa cells assessed as growth inhibition after 3 days by particle counting analysis. Format: functional, cell-based. The settings on record: 72 h. The procedure, abridged: as §2
The subject of series [6] is Human immunodeficiency virus 1. In words: Antiviral activity against HIV1 3B infected in human CEM cells assessed as virus-induced giant cell formation after 4 days by microscopic analysis. Format: functional, organism-based. The settings on record: Human immunodeficiency virus 1, 3B, CCRF-CEM, 96 h. The procedure, abridged: as §1
The test system of another series is Felid alphaherpesvirus 1. The series is described as follows: Antiviral activity against Feline herpesvirus infected in cat CRFK cells assessed as inhibition of virus-induced cytopathicity. The format is functional, organism-based. The following applies: Felid alphaherpesvirus 1, CRFK. (In general: Cytopathic effects are the visible damage that an infection or toxin causes in cultured cells.)

The subject of series [7] is Human alphaherpesvirus 1. In words: Antiviral activity against Herpes simplex virus 1 KOS infected in HEL cells assessed as inhibition of virus-induced cytopathicity. The format is functional, organism-based. The settings on record: Human alphaherpesvirus 1, KOS.
Series [8] in a line: Cytotoxicity against HEL cells. The settings on record: human. The format is cell-based.
Another series relates to Human alphaherpesvirus 2. The series is described as follows: Antiviral activity against Herpes simplex virus 2 G infected in HEL cells assessed as inhibition of virus-induced cytopathicity. Format: functional, organism-based. The settings on record: Human alphaherpesvirus 2, strain G.
For series [9], the system named is Human alphaherpesvirus 1. In words: Antiviral activity against acyclovir-resistant thymidine kinase-deficient Herpes simplex virus 1 KOS infected in HEL cells assessed as inhibition of virus-induced cytopathicity. The format is functional, organism-based. The following applies: Human alphaherpesvirus 1, KOS.
The test system of series [10] is CCRF-CEM. The series is described as follows: Cytostatic activity against thymidine kinase-deficient human CEM cells assessed as growth inhibition after 3 days by particle counting analysis. Format: functional, cell-based. The following applies: 72 h. The procedure, abridged:
as §2

In a further series the test system is Caco-2. In words: Cytostatic activity against human Caco2 cells assessed as growth inhibition after 3 days by particle counting analysis. The following applies: Caco-2, 72 h. The format is functional, cell-based. The procedure, abridged:
as §2

Series [11] deals with L1210. In words: Cytostatic activity against thymidine kinase-deficient mouse L1210 cells assessed as growth inhibition after 2 days by particle counting analysis. The format is functional, cell-based. The settings on record: L1210, 48 h. The procedure, abridged: as §2
The subject of series [12] is HeLa. The series is described as follows: Cytostatic activity against thymidine kinase-deficient human HeLa cells assessed as growth inhibition after 3 days by particle counting analysis. The settings on record: 72 h. Format: functional, cell-based. The procedure, abridged: as §2
The test system of the next series is COLO 320. The series is described as follows: Cytostatic activity against human COLO320 cells assessed as growth inhibition after 3 days by particle counting analysis. Format: functional, cell-based. The settings on record: COLO 320, 72 h. The procedure, abridged:
as §2

For `Nc1ncnc2c1ncn2[C@H]1CC[C@@H](CO)O1`, the EC50 (usually the midpoint of the concentration-response curve) in series [1] worked out at 2800 nM; in series [6], 7200 nM. Besides, the IC50 in the series with L1210 [2], in the series on CCRF-CEM [4] and in the series on HeLa [5] was greater than 250 µM in each case. In the series with CCRF-CEM [3], the CC50 – broadly, the concentration at which the toxic effect on the cells reaches its halfway point – was greater than 250 µM.
Regarding `CCCCCc1ccc(-c2cc3cn([C@H]4C[C@H](O)[C@@H](COP(=O)(N[C@@H](C)C(=O)OCc5ccccc5)N[C@@H](C)C(=O)OCc5ccccc5)O4)c(=O)nc3o2)cc1`, the EC50 in the series on Felid alphaherpesvirus 1, in the series with Human alphaherpesvirus 1 [7], in the series on Human alphaherpesvirus 2 and in the series with Human alphaherpesvirus 1 [9] was greater than 100 µM throughout. This compound registered an MCC in [8] greater than 100 µM.
Consider `Cc1cn([C@H]2C=C[C@@H](COP(=O)(N[C@@H](C)C(=O)OC3CCCCC3)N[C@@H](C)C(=O)OC3CCCCC3)O2)c(=O)[nH]c1=O`, for which the IC50 (commonly the concentration needed to halve the response being measured) in the series on CCRF-CEM [10] was found to be 54 µM; in the series with Caco-2 it was 135 µM; with L1210 [2], 29 µM; in the series with L1210 [11], 25 µM; with HeLa [12], 36 µM; with CCRF-CEM [4], 73 µM. Also, in the series with HeLa [5], the IC50 was 96 µM. The EC50 amounted to 380 nM in series [1] and 150 nM in series [6].
Consider `C[C@H](NP(=O)(N[C@@H](C)C(=O)OCC(C)(C)C)OC[C@@H]1CC[C@H](n2cnc3c(N)ncnc32)O1)C(=O)OCC(C)(C)C`, for which the EC50 in [1] turned out to be 49 nM; in [6], 100 nM. Also, the IC50 is 76 µM with L1210 [2] and 36 µM in the series on CCRF-CEM [4]. The compound further yielded a CC50 in the series on CCRF-CEM [3] of 35 µM.
Consider `CC(=O)Nc1ccn([C@H]2CS[C@@H](CO)O2)c(=O)n1`, for which the 50% inhibitory concentration (IC50) was greater than 250 µM in the series on CCRF-CEM [10]; greater than 250 µM in the series on Caco-2; greater than 250 µM in the series with L1210 [2]; greater than 250 µM with L1210 [11]; greater than 250 µM in the series on HeLa [12]; no less than 250 µM with COLO 320. Moreover, the figures for the IC50 in the series with CCRF-CEM [4] and with HeLa [5] were greater than 250 µM and 242 µM, respectively.
As for `CC(=O)Nc1ccn([C@H]2CS[C@@H](COP(=O)(N[C@@H](C)C(=O)OCc3ccccc3)N[C@@H](C)C(=O)OCc3ccccc3)O2)c(=O)n1`, the 50% inhibitory concentration (IC50) with Caco-2 is no less than 250 µM; with COLO 320, greater than 250 µM; in the series with CCRF-CEM [4] it was 120 µM; with HeLa [5], 155 µM.
As for `C[C@H](NP(=O)(N[C@@H](C)C(=O)OCc1ccccc1)OC[C@H]1O[C@@H](n2ccc(N)nc2=O)CS1)C(=O)OCc1ccccc1`, the IC50 in the series with CCRF-CEM [10] amounted to 106 µM; in the series on Caco-2, 87 µM; with L1210 [2] it was 86 µM; with L1210 [11], 57 µM; with HeLa [12], 38 µM; with COLO 320 it was 85 µM. Moreover, the IC50 with CCRF-CEM [4] was determined as 116 µM; in the series on HeLa [5] it was 93 µM. Also, the concentration for a half-maximal effect (EC50) in [1] and in series [6] was greater than 50000 nM in each case.
On to `C[C@H](NP(=O)(N[C@@H](C)C(=O)OCc1ccccc1)OC[C@@H]1C=C[C@H](n2cnc3c(NC4CC4)nc(N)nc32)C1)C(=O)OCc1ccccc1`, for which the EC50 came to 1100 nM in [1] and 560 nM in series [6]. Also, the IC50 turned out to be 54 µM in the series on L1210 [2], 19 µM in the series with CCRF-CEM [4] and 23 µM with HeLa [5].
For the compound `C[C@H](NP(=O)(N[C@@H](C)C(=O)OCC(C)(C)C)OC[C@@H]1C=C[C@H](n2cnc3c(NC4CC4)nc(N)nc32)C1)C(=O)OCC(C)(C)C`, the EC50 in series [1] turned out to be 1200 nM; in series [6], 1500 nM. Besides, the IC50 in the series with L1210 [2] was found to be 48 µM; with CCRF-CEM [4], 27 µM; with HeLa [5] it was 36 µM.
On to `C[C@H](NP(=O)(N[C@@H](C)C(=O)OCc1ccccc1)OC[C@H]1O[C@@H](n2cnc(C(N)=O)c2N)[C@H](O)[C@@H]1O)C(=O)OCc1ccccc1`, for which the EC50 in the series with Felid alphaherpesvirus 1, with Human alphaherpesvirus 1 [7], in the series on Human alphaherpesvirus 2 and in the series on Human alphaherpesvirus 1 [9] was greater than 100 µM throughout. Further, the IC50 in the series with L1210 [2], with HeLa [12], in the series on CCRF-CEM [4] and in the series with HeLa [5] was greater than 250 µM each time. Also, in [8], the MCC is greater than 100 µM.
Turning to `COC(=O)[C@H](C)NP(=O)(N[C@@H](C)C(=O)OC)OC[C@H]1O[C@@H](n2cnc(C(N)=O)c2N)[C@H](O)[C@@H]1O`, the EC50 in the series on Felid alphaherpesvirus 1, in the series with Human alphaherpesvirus 1 [7], in the series on Human alphaherpesvirus 2 and in the series on Human alphaherpesvirus 1 [9] was greater than 100 µM in each case. For the same compound, the IC50 with L1210 [2] was no less than 250 µM; in the series on HeLa [12] it was greater than 250 µM; with CCRF-CEM [4], greater than 250 µM; in the series on HeLa [5], greater than 250 µM. Besides, in [8], the MCC was greater than 100 µM.
As to `Cc1cn([C@H]2C[C@H](N=[N+]=[N-])[C@@H](COP(=O)(N[C@@H](C)C(=O)OCc3ccccc3)N[C@@H](C)C(=O)OCc3ccccc3)O2)c(=O)[nH]c1=O`, the EC50 in [1] came out at 30 nM; in [6], 9.2 nM. The same compound registered a CC50 in the series with CCRF-CEM [3] of 30 µM.
For `Cc1cn([C@H]2C[C@H](N=[N+]=[N-])[C@@H](COP(=O)(N[C@@H](C)C(=O)OCC(C)(C)C)N[C@@H](C)C(=O)OCC(C)(C)C)O2)c(=O)[nH]c1=O` the same measures were 13 nM, 8.3 nM and 75 µM.

Values taken from ChEMBL document CHEMBL3085645, “Design, synthesis and biological evaluation of phosphorodiamidate prodrugs of antiviral and anticancer nucleosides” (Eur J Med Chem, 2013).
